The target of data set [1] is T1, MalA R400H (Saccharolobus solfataricus, UniProt D0KQM8, R400H).
T1 sequence (D0KQM8 1-700 R400H): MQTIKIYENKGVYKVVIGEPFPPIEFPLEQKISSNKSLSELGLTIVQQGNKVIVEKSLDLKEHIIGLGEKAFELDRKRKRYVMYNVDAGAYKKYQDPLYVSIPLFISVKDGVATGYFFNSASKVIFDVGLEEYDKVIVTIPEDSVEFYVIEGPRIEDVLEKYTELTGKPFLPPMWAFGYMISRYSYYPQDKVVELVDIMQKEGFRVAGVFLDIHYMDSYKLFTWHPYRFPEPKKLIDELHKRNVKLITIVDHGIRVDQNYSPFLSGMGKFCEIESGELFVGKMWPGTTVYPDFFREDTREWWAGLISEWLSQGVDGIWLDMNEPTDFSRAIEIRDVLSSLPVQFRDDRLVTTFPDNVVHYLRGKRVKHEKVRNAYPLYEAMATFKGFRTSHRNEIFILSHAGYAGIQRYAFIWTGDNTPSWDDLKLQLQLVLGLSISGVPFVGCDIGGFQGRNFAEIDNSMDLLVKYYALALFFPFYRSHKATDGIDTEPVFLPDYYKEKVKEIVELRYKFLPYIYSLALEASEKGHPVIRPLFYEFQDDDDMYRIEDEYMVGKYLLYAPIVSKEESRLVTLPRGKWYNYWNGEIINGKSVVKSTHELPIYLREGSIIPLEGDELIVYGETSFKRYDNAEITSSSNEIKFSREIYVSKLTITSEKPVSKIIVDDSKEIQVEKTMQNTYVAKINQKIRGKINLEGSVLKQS
Description: IC50 determination on pNP-α-D-Glc, MalA R400H. The format is biochemical, Saccharolobus solfataricus 98/2. The essentials: (§1)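 Standard assay: 10 mM pNP-α-D-Glc in 100 mM sodium citrate pH 5.0, 85 °C, 2 min. Enzyme per reaction: WT 0.9 µg, R400H 26 µg, R400G 45 µg. Stopped on ice with sodium carbonate pH 10.2; A420 read at room temperature. Inhibitor ranges: 1-DNJ up to 5 mM, acarbose up to 9 mM, NB-DNJ up to 1 mM.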

In a further data set the target is T2, MalA WT (Saccharolobus solfataricus, UniProt D0KQM8).
T2 sequence (D0KQM8 1-700): T1 sequence (D0KQM8 1-700 R400H) with H400R
Nature of the data set: Differential scanning fluorimetry with inhibitors/NAC, MalA WT. The format is binding, Saccharolobus solfataricus 98/2. The essentials:
(§2)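 His-tagged MalA (WT, R400G or R400H) was expressed in E. coli BL21(DE3) RIL, heat-fractionated at 70 °C and Ni-purified. Each enzyme ([…]) was mixed with SYPRO Orange in 0.2 M sodium citrate pH 5.0, sodium phosphate pH 7.0 or sodium borate pH 8.5, in triplicate. Held 10 min at 25 °C, scanned 25–95 °C ([…]), then held 10 min. Ligands: 1-DNJ or NB-DNJ 0.1/0.8 mM, acarbose 0.4/1.0 mM, NAC 10/30 mM. Tm fitted on normalised fluorescence; SD from […] replicates.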
On the technique in general: In DSF a fluorescence change marks the thermal transition of the protein.

In data set [2] the target is T3, MalA R400G (Saccharolobus solfataricus, UniProt D0KQM8, R400G).
T3 sequence (D0KQM8 1-700 R400G): T1 sequence (D0KQM8 1-700 R400H) with H400G
Nature of the data set: Differential scanning fluorimetry with inhibitors/NAC, MalA R400G. The format is binding, Saccharolobus solfataricus 98/2. An outline of the steps:
as §2

Data set [3] has as its system recombinant GAA. As to conditions: cited from earlier work.
The target of data set [4] is T4, MalA wild-type (Saccharolobus solfataricus, UniProt D0KQM8).
T4 sequence (D0KQM8 1-700): T1 sequence (D0KQM8 1-700 R400H) with H400R
Nature of the data set: Inhibition kinetics. The format is biochemical, Saccharolobus solfataricus 98/2.

The target of data set [5] is T1, MalA R400H. Nature of the data set: Inhibition kinetics. The format is biochemical, Saccharolobus solfataricus 98/2. An outline of the steps: (§3)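 Inhibition kinetics at 85 °C under the standard pNP-α-D-Glc assay (100 mM sodium citrate pH 5.0; stopped with sodium carbonate, A420). Enzyme per reaction: R400H 26 µg, R400G 45 µg, wild type 0.9 µg. Inhibitor ranges: 1-DNJ 0.02–25.0 µM, acarbose 10.0–500 µM, NB-DNJ 0.5–25.0 µM.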

Data set [6] concerns the target T3, MalA R400G. Description: Inhibition kinetics. Format: biochemical, Saccharolobus solfataricus 98/2. An outline of the steps:
as §3

Data set [7] addresses T3, MalA R400G. Nature of the data set: IC50 determination on pNP-α-D-Glc, MalA R400G. Format: biochemical, Saccharolobus solfataricus 98/2. An outline of the steps: as §1
In data set [8] the target is T1, MalA R400H. Nature of the data set: Differential scanning fluorimetry with inhibitors/NAC, MalA R400H. Format: binding, Saccharolobus solfataricus 98/2. The essentials: as §2
The target in data set [9] is T4, MalA wild-type. Nature of the data set: IC50 determination on pNP-α-D-Glc, MalA wild-type. Format: biochemical, Saccharolobus solfataricus 98/2. The essentials: as §1
Data set [10] relates to recombinant GAA. As to conditions: 10 mM NAC; cited from earlier work.
For a further data set, the system named is α-glucosidase from rice. Nature of the data set: Differential scanning fluorimetry with NAC, α-glucosidase from rice. Format: binding. To be noted: GH31 GAA from rice, Figure S7. The essentials:
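Rice α-glucosidase (type V, 2.5 µg) in 0.2 M sodium borate pH 8.0 with SYPRO Orange, in triplicate, with NAC present. Thermal scan 25–95 °C in 1 °C increments every 0.5 min. Fluorescence normalised to each scan's maximum. Tm calculated per Niesen by curve fitting.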

A further data set has as its system COS-7 cells. To be noted: transiently expressed in COS-7 cells, substrate MU-α-D-Glc; cited from earlier work.
The nature of data set [11]: Melting temperature of the enzymes by differential scanning fluorimetry. To be noted: for Tm: DSF. Format: physicochemical. The essentials: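 Recombinant human GAA (2.5 µg) with SYPRO Orange in 150 mM NaCl plus 50 mM sodium phosphate pH 7.4 or 50 mM sodium acetate, in triplicate. Scanned 25–95 °C in 1 °C increments every 1 min. Fluorescence normalised to each scan's maximum. Tm derived per Niesen by curve fitting.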

In general, IC50 refers to the concentration that gives 50% inhibition. A word on the Ki: it is a measure of affinity in units of concentration, obtained from inhibition or displacement. Read a low Ki as tighter binding. One may read the Tm as the temperature at the midpoint of the melting transition.

Where a chain is given by its changes, count along the chain named. Where “and” joins values, the source holds several entries; their conditions need not be identical. Equal entries are not always repeated.

As for `OC[C@H]1NC[C@H](O)[C@@H](O)[C@@H]1O` [1-DNJ, 1-deoxynojirimycin], the IC50 on MalA R400H [1] is 30 ± 2.3 µM; with recombinant GAA [3], 20 µM; against MalA R400G [7], 224 ± 41 µM; against MalA wild-type [9], 0.1 ± 0.01 µM. Also, the “Tm MalA WT” value came to 84.1 ± 0.5 °C at MalA WT (0.1 mM inhibitor) and 87.1 ± 0.3 °C at MalA WT (0.8 mM inhibitor). For the same compound, the “Tm MalA R400G” value at MalA R400G [2] (0.1 mM inhibitor) was determined as 66.4 ± 0.2 °C; on MalA R400G [2] (0.8 mM inhibitor), 67.5 ± 0.3 °C. The inhibition constant Ki stood at 0.009 µM at MalA wild-type [4], 2.2 µM at MalA R400H [5] and 1.4 µM at MalA R400G [6]. Further, the “Tm MalA R400H” value is 65.5 ± 0.2 °C on MalA R400H [8] (0.1 mM inhibitor) and 64.1 ± 0.1 °C on MalA R400H [8] (0.8 mM inhibitor).
Take `C[C@H]1O[C@H](O[C@H]2[C@H](O)[C@@H](O)[C@@H](O[C@H]3[C@H](O)[C@@H](O)C(O)O[C@@H]3CO)O[C@@H]2CO)[C@H](O)[C@@H](O)[C@@H]1N[C@H]1C=C(CO)[C@@H](O)[C@H](O)[C@H]1O` (some centres unmarked) [Acarbose, acarbose]: the IC50 turned out to be 830 ± 91.5 µM against MalA R400H [1], 912 ± 67.5 µM at MalA R400G [7] and 20.2 ± 0.9 µM at MalA wild-type [9]. Further, the “Tm MalA WT” value at MalA WT (0.4 mM inhibitor) amounted to 79.1 ± 0.9 °C; at MalA WT (1.0 mM inhibitor), 79.8 ± 0.7 °C. Further, the ΔTm result on MalA WT (0.4 mM inhibitor, vs no inhibitor) was “+2.0 °C”. Besides, the results for the “Tm MalA R400G” value at MalA R400G [2] (0.4 mM inhibitor) and at MalA R400G [2] (1.0 mM inhibitor) were 65 ± 0.04 °C and 65 ± 0.1 °C, respectively. The Ki at MalA wild-type [4] is 0.98 µM; on MalA R400H [5] it was 72 µM; on MalA R400G [6], 23 µM. Moreover, the “Tm MalA R400H” value amounted to 64.2 ± 0.1 °C at MalA R400H [8] (0.4 mM inhibitor) and 64.2 ± 0.2 °C on MalA R400H [8] (1.0 mM inhibitor).
Turning to `CC(=O)N[C@@H](CS)C(=O)O` [NAC, N-acetylcysteine], the “Tm MalA WT” value at MalA WT (10 mM NAC) is 75.8 ± 0.86 °C; at MalA WT (30 mM NAC), 79.6 ± 0.54 °C. Also, in the data set on recombinant GAA [10], the “increase of Tm” value is 10.5 ± 0.5 °C and 10.5 °C. The “Tm MalA R400G” value on MalA R400G [2] (10 mM NAC) worked out at 65.5 ± 0.04 °C; on MalA R400G [2] (30 mM NAC), 67.3 ± 0.11 °C. The stabilising effect entry in the data set on α-glucosidase from rice was “no stabilising effect”. The figures for the “Tm MalA R400H” value on MalA R400H [8] (10 mM NAC) and on MalA R400H [8] (30 mM NAC) were 64.9 ± 0.03 °C and 67.7 ± 0.13 °C, respectively.
Turning to `CCCCN1C[C@H](O)[C@@H](O)[C@H](O)[C@H]1CO` [NB-DNJ, N-butyldeoxynojirimycin], the IC50 on MalA R400H [1] was 5.7 ± 0.21 µM; with recombinant GAA [3], 158 µM; at MalA R400G [7], 55 ± 6.62 µM; at MalA wild-type [9], 1.7 ± 0.2 µM. Also, the “Tm MalA WT” value on MalA WT (0.1 mM inhibitor) came out at 86 ± 0.7 °C; at MalA WT (0.8 mM inhibitor), 85.1 ± 0.6 °C. In addition, the “Tm MalA R400G” value stood at 65.6 ± 0.2 °C at MalA R400G [2] (0.1 mM inhibitor) and 63.5 ± 0.1 °C on MalA R400G [2] (0.8 mM inhibitor). The Ki on MalA wild-type [4] turned out to be 0.13 µM; on MalA R400H [5] it was 0.7 µM; on MalA R400G [6], 0.13 µM. The “Ki fold higher than WT” value on MalA R400H [5] (R400H vs MalA WT) was found to be 5.4 fold. In addition, the “Tm MalA R400H” value at MalA R400H [8] (0.1 mM inhibitor) was 64.7 ± 0.4 °C; at MalA R400H [8] (0.8 mM inhibitor), 61.7 ± 0.1 °C.
For the compound “R600H: pathogenic human GAA mutant transiently expressed in COS-7 cells”, in the data set on COS-7 cells, the “activity compared to GAA wild-type” value is recorded as “less than 2%”.
For the compound “recombinant GAA: recombinant human lysosomal acid α-glucosidase”, the results for the Tm in [11] (pH 4.0) and in [11] (pH 7.4) were 53.7 ± 0.2 °C and 47.9 ± 0.7 °C, respectively. The “Tm difference, less than MalA WT at pH 8.5” value was determined as 23.3 °C in data set [11] (GAA at pH 4.0) and 29.1 °C in data set [11] (GAA at pH 7.4).

The values above are taken from publication PMC11864002 (Journal of Enzyme Inhibition and Medicinal Chemistry, 2025).
